In ChEMBL document CHEMBL1127533, “Presynaptic cholinergic modulators as potent cognition enhancers and analgesic drugs. 2. 2-Phenoxy-, 2-(phenylthio)-, and 2-(phenylamino)alkanoic acid esters” (J Med Chem, 1994):
Active and inactive are the calls of the source.

Assays:
[1] = species on record: Mus musculus; assay: Analgesic activity in male albino Swiss-Webster mice in hotplate test; assay type: functional
Procedure, shortened: (§1)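 Mouse hot-plate assay after Woolfe, with the plate held at 52.5 ± 0.1 °C and a 45 s cutoff. Groups held 8–20 mice. Analgesic potency is expressed as the ED50.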

[2] = system: Mus musculus; assay: Analgesic potency was evaluated as effective dose after subcutaneous administration.; assay type: functional; procedure, shortened: as §1
[3] = target: Muscarinic acetylcholine receptor; assay: The compound is evaluated for binding affinity against central muscarinic receptor by using [3H]- QNB as radioligand; assay type: protein assay
[4] = system: Mus musculus; assay: Analgesic potency was evaluated as Effective Dose 50 after subcutaneous administration. Standard error given in parenthesis; assay type: functional; details: sc; procedure, shortened: as §1
[5] = species on record: Mus musculus; assay: Compound was evaluated for analgesic activity, in male albino Swiss-Webster mice with hotplate test and maximum level of analgesia reached is evaluated; assay type: functional
Procedure, shortened: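 Mouse hot-plate at 52.5 ± 0.1 °C with a 45 s cutoff. Each compound was given at its maximal nontoxic dose, defined as no visible behavioural change to blinded observers. Efficacy = (max reaction time − pretest)/(same for morphine-HCl 8 mg/kg sc) × 100.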

[6] = Mus musculus, sc, read-out: ED50

Row | SMILES | Analgesic activity [1] | ED50 [2, 6] [mg/kg] | further results
1 | CN1C2CCC1CC(OC(=O)COc1ccccc1)C2 (stereo not drawn) | inactive | – | –
2 | CC(Sc1ccc(F)cc1)C(=O)OC1CC2CCC(C1)N2C (stereo not drawn) | 41 | 15 | –
3 | CC(Sc1ccccc1)C(=O)OC1CC2CCC(C1)N2C.O=C(O)/C=C\C(=O)O (stereo not drawn) | 62 | 30 | –
4 | CCC(Oc1cccc2ccccc12)C(=O)OC1CC2CCC(C1)N2C (stereo not drawn) | inactive | – | –
5 | CC(Oc1ccc(C#N)cc1)C(=O)OC1CC2CCC(C1)N2C.O=C(O)/C=C\C(=O)O (stereo not drawn) | 53 | 31 | –
6 | CCC(Oc1ccc(Cl)cc1)C(=O)OCCCN(C)C (stereo not drawn) | inactive | – | –
7 | CC(Oc1ccc(Cl)cc1)C(=O)OC1CC2CCC(C1)N2 (stereo not drawn) | inactive | – | –
8 | CCN(CC)CC#CCOC(=O)C(C)Oc1ccc(Cl)cc1 (stereo not drawn) | inactive | – | –
9 | CC(C)C(Sc1ccc(Cl)cc1)C(=O)OC1CC2CCC(C1)N2C.O=C(O)/C=C\C(=O)O (stereo not drawn) | 41 | 41 | –
10 | CCC(Oc1ccc(Cl)cc1)C(=O)OC1CCN(C)CC1 (stereo not drawn) | inactive | – | –
11 | CCC(Sc1ccccc1)C(=O)OC1CC2CCC(C1)N2C (racemic) | 103 | – | ED50 [2]: 18 mg/kg; Ki [3]: 0.0227 µM
12 | CCC(Oc1ccccc1)C(=O)OC1CC2CCC(C1)N2C (stereo not drawn) | 35 | 31 | –
13 | CC(COC1CC2CCC(C1)N2C)Sc1ccc(Cl)cc1 (stereo not drawn) | inactive | – | –
14 | C[C@@H](Oc1ccc(Cl)cc1)C(=O)OC1CC2CCC(C1)N2C (stereo partly drawn) | 68 | 16 | –
15 | CCC(Oc1ccc(Cl)cc1)C(=O)OC1CC2CCC(C1)N2C.O=C(O)/C=C\C(=O)O (racemic) | 99 | 20 | Ki [3]: 0.174 µM
16 | CN1C2CCC1CC(OC(=O)CCOc1ccccc1)C2.O=C(O)/C=C\C(=O)O (stereo not drawn) | – | – | ED50 [4]: 22 mg/kg; Analgesic activity [5]: 28
17 | CC(Oc1ccc(Cl)cc1)C(=O)OC1CC2CCC(C1)N2C.O=C(O)/C=C\C(=O)O (racemic) | – | 32 | Analgesic activity [5]: 90
18 | CCN1C2CCC1CC(OC(=O)C(C)Oc1ccc(Cl)cc1)C2.O=C(O)/C=C\C(=O)O (stereo not drawn) | 42 | 42 | –
19 | CCC(C(=O)OC1CC2CCC(C1)N2C)N(C)c1ccc(Cl)cc1.O=C(O)/C=C\C(=O)O (stereo not drawn) | 85 | 38 | –
20 | C[C@@H](Sc1ccc(Cl)cc1)C(=O)OC1CC2CCC(C1)N2C (stereo partly drawn) | 61 | 14 | –
21 | CC(=O)OCC(Oc1ccc(Cl)cc1)C(=O)OC1CC2CCC(C1)N2C (stereo not drawn) | 25 | 23 | –
22 | CC(Oc1ccc(Cl)cc1)C(=O)OC1CC2CCC(C1)N2C.O=C(O)/C=C\C(=O)O (stereo in doubt; 12) | 26 | – | ED50 [2]: 21 mg/kg
23 | CC(Oc1cccc2ccccc12)C(=O)OC1CC2CCC(C1)N2C (stereo not drawn) | inactive | – | –
24 | CN1C2CCC1CC(OC(=O)C(Cc1ccccc1)Oc1ccc(Cl)cc1)C2 (stereo not drawn) | inactive | – | –
25 | CCC(Sc1ccccc1)C(=O)OC1CC2CCC(C1)N2C (stereo in doubt; (-)-42) | 53 | – | ED50 [2]: 13 mg/kg

Row | SMILES | Analgesic activity [1] | ED50 [2, 6] [mg/kg] | further results
26 | CCC(Oc1ccc2cc(Br)ccc2c1)C(=O)OC1CC2CCC(C1)N2C.O=C(O)/C=C\C(=O)O (stereo not drawn) | 32 | 42 | –
27 | CC[C@@H](Oc1ccc(Cl)cc1)C(=O)OC1CC2CCC(C1)N2C (stereo partly drawn) | 89 | 14 | –
28 | CC(Oc1ccc(C(C)(C)C)cc1)C(=O)OC1CC2CCC(C1)N2C (stereo not drawn) | inactive | – | –
29 | CC(Sc1ccc(Cl)cc1)C(=O)OC1CC2CCC(C1)N2C.O=C(O)/C=C\C(=O)O (racemic) | 72 | 19 | –
30 | CC(Oc1ccc(F)cc1)C(=O)OC1CC2CCC(C1)N2C.O=C(O)/C=C\C(=O)O (racemic) | 91 | 33 | –
31 | CCC(Oc1ccc(F)cc1)C(=O)OC1CC2CCC(C1)N2C (stereo not drawn) | 94 | 37 | –
32 | CC(Oc1ccc(-c2ccccc2)cc1)C(=O)OC1CC2CCC(C1)N2C (stereo not drawn) | inactive | – | –
33 | CCC(Sc1ccccc1)C(=O)OC1CC2CCC(C1)N2C (single isomer, unassigned; (+)) | 86 | 16 | –
34 | Cc1ccc(SC(C)C(=O)OC2CC3CCC(C2)N3C)cc1.O=C(O)/C=C\C(=O)O (stereo not drawn) | 33 | 7 | –
35 | CCC(Oc1ccc(Cl)cc1)C(=O)OCC#CCN(CC)CC (stereo not drawn) | inactive | – | –
36 | CCC(Oc1ccc(Cl)cc1)C(=O)OC1CC2CCC(C1)N2CC (stereo not drawn) | 45 | 32 | –
37 | Cc1cc(OC(C)C(=O)OC2CC3CCC(C2)N3C)ccc1Cl (stereo not drawn) | inactive | – | –
38 | CC(Oc1ccc(Cl)c2ccccc12)C(=O)OC1CC2CCC(C1)N2C (stereo not drawn) | inactive | – | –
39 | CCC(COC1CC2CCC(C1)N2C)Sc1ccc(Cl)cc1 (stereo not drawn) | 53 | 39 | –
40 | CC[C@H](Oc1ccc(Cl)cc1)C(=O)OC1CC2CCC(C1)N2C (stereo partly drawn) | 56 | 18 | –
41 | CCN(CC)CCOC(=O)C(C)Oc1ccc(Cl)cc1 (stereo not drawn) | inactive | – | –
42 | CC(COC1CC2CCC(C1)N2C)Oc1ccc(Cl)cc1 (stereo not drawn) | 64 | 44 | –
43 | C[C@@H](Oc1ccc(F)cc1)C(=O)OC1CC2CCC(C1)N2C (stereo partly drawn) | 106 | 21 | –
44 | CC(Oc1ccc(Cl)c(Cl)c1)C(=O)OC1CC2CCC(C1)N2C.O=C(O)/C=C\C(=O)O (stereo not drawn) | 50 | 22 | –
45 | CC(C(=O)OC1CC2CCC(C1)N2C)[S+]([O-])c1ccccc1 (stereo not drawn) | inactive | – | –
46 | CC(Oc1ccc([S+](C)[O-])cc1)C(=O)OC1CC2CCC(C1)N2C (stereo not drawn) | inactive | – | –
47 | CC[C@@H](Sc1ccc(Cl)cc1)C(=O)OC1CC2CCC(C1)N2C (stereo partly drawn) | 64 | 11 | –
48 | CN1C2CCC1CC(OC(=O)C(Oc1ccc(Cl)cc1)c1ccccc1)C2 (stereo not drawn) | inactive | – | –
49 | CC(Oc1ccccc1)C(=O)OC1CC2CCC(C1)N2C (stereo not drawn) | inactive | – | –
50 | C[C@H](Oc1ccc(F)cc1)C(=O)OC1CC2CCC(C1)N2C (stereo partly drawn) | 65 | 23 | –

Row | SMILES | Analgesic activity [1] | ED50 [2, 6] [mg/kg] | further results
51 | CC(Sc1ccc(Br)cc1)C(=O)OC1CC2CCC(C1)N2C (stereo not drawn) | 33 | 35 | –
52 | C[C@H](Sc1ccc(Cl)cc1)C(=O)OC1CC2CCC(C1)N2C (stereo partly drawn) | 34 | 16 | –
53 | C[C@H](Oc1ccc(Cl)cc1)C(=O)OC1CC2CCC(C1)N2C (stereo partly drawn) | 37 | 17 | –
54 | CC(Nc1ccc(Cl)cc1)C(=O)OC1CC2CCC(C1)N2C (stereo not drawn) | 33 | 31 | –
55 | CSc1ccc(OC(C)C(=O)OC2CC3CCC(C2)N3C)cc1.O=C(O)/C=C\C(=O)O (stereo not drawn) | 21 | 43 | –
56 | CCC(Sc1ccc(Cl)cc1)C(=O)OC1CC2CCC(C1)N2C (racemic) | 79 | 20 | –
57 | CC(Oc1ccccc1Cl)C(=O)OC1CC2CCC(C1)N2C (stereo not drawn) | inactive | – | –
58 | CCC(Oc1ccc(Cl)c2ccccc12)C(=O)OC1CC2CCC(C1)N2C (stereo not drawn) | inactive | – | –
59 | CC(C)C(Oc1ccc(Cl)cc1)C(=O)OC1CC2CCC(C1)N2C (stereo not drawn) | inactive | – | –
60 | CC(Oc1cccc(Cl)c1)C(=O)OC1CC2CCC(C1)N2C (stereo not drawn) | 62 | 26 | –
61 | CC(Oc1ccc2ccccc2c1)C(=O)OC1CC2CCC(C1)N2C.O=C(O)/C=C\C(=O)O (stereo not drawn) | 86 | 34 | –
62 | CN1C2CCC1CC(OC(=O)C(C)(C)Oc1ccc(Cl)cc1)C2 (stereo not drawn) | 52 | 23 | –
63 | CC(Oc1ccc(C(F)(F)F)cc1)C(=O)OC1CC2CCC(C1)N2C (stereo not drawn) | 44 | 26 | –
64 | CC[C@H](Sc1ccc(Cl)cc1)C(=O)OC1CC2CCC(C1)N2C (stereo partly drawn) | 38 | 14 | –
65 | CC(Oc1ccc(Cl)cc1)C(=O)NC1CC2CCC(C1)N2C.Cl (stereo not drawn) | 33 | 36 | –
66 | CC(Oc1ccc2cc(Br)ccc2c1)C(=O)OC1CC2CCC(C1)N2C (stereo not drawn) | inactive | – | –
67 | CC(C(=O)OC1CC2CCC(C1)N2C)C(=O)c1ccc(Cl)cc1 (stereo not drawn) | 30 | 34 | –
68 | CCC(Oc1ccc2ccccc2c1)C(=O)OC1CC2CCC(C1)N2C (stereo not drawn) | inactive | – | –
69 | CC(Nc1ccccc1)C(=O)OC1CC2CCC(C1)N2C.Cl (stereo not drawn) | 74 | 32 | –
70 | CC(Oc1ccc(Br)cc1)C(=O)OC1CC2CCC(C1)N2C (stereo not drawn) | 86 | 31 | –
71 | CCC(COC1CC2CCC(C1)N2C)Oc1ccc(Cl)cc1 (stereo not drawn) | inactive | – | –
72 | CC(Oc1ccc(Cl)cc1)C(=O)OC1CC2CCC(C1)N2Cc1ccccc1 (stereo not drawn) | inactive | – | –
73 | CC(Oc1ccc(Cl)cc1)C(=O)OC1CCN(C)CC1 (stereo not drawn) | inactive | – | –
74 | CC(C(=O)OC1CC2CCC(C1)N2C)N(C)c1ccc(Cl)cc1.O=C(O)/C=C\C(=O)O (stereo not drawn) | 86 | 29 | –
